Efflux pump inh: inhibitors of Candida antifungal efflux pumps expressed in yeast. S. cerevisiae Candida pump triplex, Nile Red efflux. inhibition, % at 10 µM. actives 0.44% (n = 330,000). AID 485275;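 active = plate passing quality check with inhibition over a set limit, or well fluorescence over plate mean plus 4 SD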;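 note: Nile Red retained in pooled yeast measured as flow cytometry median fluorescence; 0% = buffer negative control and 100% = Enniatin B positive control; higher means more Nile Red kept so more efflux inhibition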
T cruzi inh: blocks replication of Trypanosoma cruzi; T. cruzi beta-gal in NIH3T3, luminescence, 90 h; inhibition, % (test concentration not listed); actives 1.4% (n = 300,000); AID 1885;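 active = mean inhibition across valid replicates above about 55%, limit read from the data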;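 note: signal also drops with host cell toxicity which is not excluded here; 0% = plate median of DMSO wells and 100% = zero luminescence signal; higher percent means less beta-gal luminescence so fewer parasites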
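Read-out: Parasite load inhibition, % | Test system: Mouse NIH/3T3 fibroblasts infected with β-gal-expressing T. cruzi Tulahuen C4 | Amount: 5,000 cells/well | Medium: DMEM, 2% fetal bovine serum | Signal: GalScreen β-gal luminescence, detergent lysis, 60 min | Timing: 3 h attach, ≥90 h co-culture | Also added: Tulahuen C4 trypomastigotes, 5000/well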
AI-2 QS mod: modulates the Vibrio harveyi AI-2 quorum sensing system. Vibrio harveyi JMH597 AI-2 luminescence/OD600 ratio, 9 h; hits give low values; strain lacks LuxN and CqsS sensors; 0 = neutral-control median. activity change, % at 7.5 µM. actives 0.4% (n = 300,000). AID 2094; in the data active = activity change below about -75%, passing the limit was not always enough;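 note: luminescence divided by OD600 gain over 9 h not by final OD600 alone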
HDAC3 inhib: inhibitors of human histone deacetylase 3 | AID 2718 | inhibition, % at 8.3 µM | O15379 | recombinant HDAC3, fluorogenic peptide/trypsin coupled, fluorescence | actives 0.15% (n = 320,000); in the data active = inhibition above about 26%, passing the limit was not always enough
Target sequence (O15379 whole entry, looked up): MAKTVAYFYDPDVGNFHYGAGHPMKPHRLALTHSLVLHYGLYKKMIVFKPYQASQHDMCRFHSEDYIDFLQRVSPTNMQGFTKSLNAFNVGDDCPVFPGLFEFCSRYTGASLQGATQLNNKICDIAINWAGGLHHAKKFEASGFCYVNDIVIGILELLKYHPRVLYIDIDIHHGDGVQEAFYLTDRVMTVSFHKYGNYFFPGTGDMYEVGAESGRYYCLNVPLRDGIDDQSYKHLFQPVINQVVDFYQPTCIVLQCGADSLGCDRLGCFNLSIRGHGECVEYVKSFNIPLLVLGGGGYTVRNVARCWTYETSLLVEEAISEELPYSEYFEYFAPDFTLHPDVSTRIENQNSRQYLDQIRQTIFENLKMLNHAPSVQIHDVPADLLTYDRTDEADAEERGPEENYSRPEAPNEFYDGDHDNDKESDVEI
PolyA inh: yeast polyadenylation inhibition; S. cerevisiae SKY197-pL101 polyadenylation reporter, beta-gal luminescence; efflux-impaired pdr1/pdr3 knockout yeast; score 100 = 6 SD above DMSO; activity score, % at 12 µM; actives 0.02% (n = 300,000);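 active = lowest replicate activity score at least 50, where 100 means six control SD above control mean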;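 note: yeast exposed to compound for 9 h at 30 °C; higher score means more reporter readthrough which indicates perturbed polyadenylation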
* = called active by the depositor; ? = inconclusive; nt = no result shown. An excerpt weighted towards active compounds, which were near 2.2% of everything screened.

SMILES	Efflux pump inh	T cruzi inh	AI-2 QS mod	HDAC3 inhib	PolyA inh
O=C(c1ccccc1)c1c[nH]c(C(=O)NNc2ccccc2)c1	0	57*	6	-1	-27
CCOC(=O)C1=C(c2ccccc2)NC(N)=NC1c1ccc(OCc2ccc(C(=O)OC)cc2)cc1 (stereo not drawn)	0	25	-92*	7	14
CCOC(=O)C1CCCN(C(=O)CN2C(=O)c3ccccc3S2(=O)=O)C1 (stereo not drawn)	0	nt	nt	-2	nt
CN(C)CCN(C(=O)c1ccc(C(=O)c2ccccc2)cc1)c1nc2cc3c(cc2s1)OCO3	0	24	11	nt	-6
COc1ccc(NC(=O)c2cccnc2)c(OC)c1	1	2	15	-8	28
CCC(C)N(C(=O)COC(=O)c1ccccc1SCC(=O)N1CCCC1)C1CCS(=O)(=O)C1 (stereo not drawn)	-1	-2	17	-2	-6
O=C(Nc1ccccc1O)c1ccc2c(c1)C(=O)N(Cc1ccco1)C2=O	0	nt	28	41*	nt
COc1c(Cl)cc(Cl)cc1C(=O)Nc1ccc(CN2CCCCC2)cc1	0	56*	16	-3	-27
O=[N+]([O-])c1nn(-c2ccc3c(c2)OCCO3)n(O)c1=NCCCO	0	77*	37	1	20
Cc1ccc(C)c(C(=O)COC(=O)c2n[nH]c3ccccc23)c1	0	nt	nt	0	nt
O=C1NC(=O)/C(=C\c2ccc(Br)o2)S1	0	69*	7	0	7
CCCC[n+]1c2ccccc2cc2ccccc21	0	68*	7	-19	-31
COc1cccc(C(=O)/C=C/c2ccc(OCC#N)c(OC)c2)c1	0	-20	5	nt	-13
Cc1ccc(C(=O)N2NC(c3ccc(F)cc3)C3C(=O)N(c4ccc(C)c(C)c4)C(=O)C32)cc1 (stereo not drawn)	0	-15	69	-3	-11
O=C(N/N=C/c1ccc([N+](=O)[O-])o1)c1ccccc1-n1cccc1	0	67*	-20	5	-10
CC(C)COCc1ccc(O)c2ncccc12	0	52	37	-1	-25
O=[N+]([O-])c1ccc(/C=N/NC(=S)Nc2ccc(Cl)cc2Cl)s1	1	56*	27	4	-15
Cc1ccc(NC(=O)C2=C(c3ccccc3)S(=O)(=O)CCS2(=O)=O)cc1	0	58*	-46	nt	-5
CCOC(=O)c1cnc2ccc(OCC)cc2c1N1CCN(c2ccccc2OC)CC1	0	57*	14	6	-21
COc1cc(C)nc(-c2csc(C)n2)n1	0	-33	26	-6	-17
CCn1ncc(CN2CCCC(C(=O)c3cccc(OC(C)C)c3)C2)c1C (stereo not drawn)	0	65*	14	0	-3
COc1ccc(-n2c(C)cc(-c3csc(N)n3)c2C)cc1	0	8	43	-7	6
CCN(CC)c1nc(-c2ccccn2)nc(-c2ccccc2)c1C#N	0	58*	14	2	-37
CSc1ccc(CN(C)CC(=O)Nc2ccc(NC(C)=O)cc2)cc1	0	-1	-8	-9	0
CC(Oc1ccccc1C(N)=O)C(=O)Nc1ccc(S(=O)(=O)N2CCCC2)cc1 (stereo not drawn)	0	-4	16	-1	-14
SMILES	Efflux pump inh	T cruzi inh	AI-2 QS mod	HDAC3 inhib	PolyA inh
COc1ccc(C2NCCc3cc(OC)c(OC)cc32)cc1OC (stereo not drawn)	0	5	18	-1	-22
CCc1ccc(Nc2n[n+](-c3ccccc3)c(-c3c(Cl)cccc3Cl)s2)cc1	0	59*	1	0	13
Brc1ccccc1OCCCCCN1CCCC1	0	57*	21	-2	-3
COc1ccc(-c2ccc(-c3cc(=O)oc4cc(OC)c(OC)c(OC)c34)cc2)cc1	0	nt	nt	nt	nt
COc1cccc(OCC(=O)O/N=C(\N)c2ccncc2)c1	0	-5	-76*	1	-6
Cc1cc(C(=O)NC2CC(C)(C)Cc3c2cnn3-c2ccc(F)cc2)nn1C (stereo not drawn)	0	-8	9	nt	21
C#CCOC(=O)c1ccccc1C(=O)n1nnc2ccccc21	0	-6	7	94*	-17
C=CCNc1nc2c(c(=O)[nH]c(=O)n2C)n1CCCc1ccccc1	0	-5	nt	-5	-22
Cc1ccc(Nc2nc(-c3cccnc3)cs2)cc1Cl	0	59*	25	-2	-39
O=C(O)CCn1cc(C2CC(c3ccccc3)=NN2c2ccccc2)c(-c2ccccc2)n1 (stereo not drawn)	0	-2	20	-85	1
CC(C)CCN1CCN(C2CCN(c3ccc4c(c3)OCO4)CC2)CC1CCO (stereo not drawn)	0	66*	26	-5	12
CC(=O)N1c2ccc(S(=O)(=O)NCC3CCC(C(=O)N4CC(C)CC(C)C4)CC3)cc2CC1C (stereo not drawn)	0	7	33	-3	1
Cc1ccc(S(=O)(=O)N/N=C\c2cn(CC(N)=O)c3ccccc23)cc1	0	-14	9	6	7
CN1CCC2(CC1)N=C(c1ccc(F)cc1)C(=S)N2C(=O)c1ccc(C(C)(C)C)cc1	-2	30	38	6	-3
Cc1cc(C)cc(N2C(=O)CC(Sc3nnnn3-c3ccccc3)C2=O)c1 (stereo not drawn)	0	3	19	0	3
O=C(Nc1nc2ccc(S(=O)(=O)N3CCCC3)cc2s1)c1ccccn1	0	64*	10	3	-18
O=C(O)c1c(C(=O)O)c(-c2ccc(F)cc2)n2c1CCC2	0	-11	23	-2	9
Cc1ccc(S(=O)(=O)CCSc2n[nH]c(=O)n2-c2ccccc2)cc1	0	-3	15	3	-6
Cn1c(-c2c(N)n(CCCc3ccccc3)c3nc4ccccc4nc23)nc2ccccc21	nt	71*	32	nt	7
CC(NC(=O)CNC(=S)N(Cc1ccccc1)Cc1cccnc1)c1ccccc1 (stereo not drawn)	0	55*	17	-6	-10
CCn1c(=NC(=O)CS(=O)(=O)c2ccc(C)cc2)sc2cccc(OC)c21	0	59*	31	-1	-9
Nc1nc(-c2ccccn2)nc(N)c1Cc1c(F)cccc1Cl	0	57*	38	1	-1
CCC(C)(C)n1nnnc1CN(Cc1cccs1)Cc1cc2cc(OC)ccc2[nH]c1=O	0	24	26	2	-7
C=CCNC(=O)CC(=O)N/N=C/c1cccs1	0	-5	0	9	1
COc1ccc2cc3cc(C(=O)NCCN4CCN(Cc5ccccc5)CC4)oc3nc2c1	0	64*	4	-230	-1
COc1ccc(NC(=O)N(C)C[C@H]2Oc3ccc(NC(=O)NC4CCCCC4)cc3C(=O)N([C@H](C)CO)C[C@@H]2C)cc1	0	nt	nt	-4	nt
O=C1/C(=C/c2ccc(N3CCOCC3)o2)SC(=Nc2ccccc2)N1CCc1c[nH]c2ccccc12	0	71*	24	-3	12
CC(OC(=O)CN1C(=O)NC2(CCCC2)C1=O)C(=O)Nc1cccc(Cl)c1 (stereo not drawn)	0	-14	8	3	?
S=C(Nc1ccccc1Cl)N(Cc1ccccc1)Cc1cccnc1	0	62*	-5	1	5
COc1cc(/C=C2\SC(=S)N(NC(=O)c3ccncc3)C2=O)ccc1O	0	8	30	nt	92*

Source: PubChem BioAssay (several laboratories)
